ChEMBL document CHEMBL2311261, “Biocatalytic synthesis, structural elucidation, antioxidant capacity and tyrosinase inhibition activity of long chain fatty acid acylated derivatives of phloridzin and isoquercitrin” (Bioorg Med Chem, 2013)

Columns and labels:
[1] = test system: Radical scavenging activity; assay: Antioxidant activity assessed as DPPH radical scavenging activity; assay type: functional
In short: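 Test compounds at a series of concentrations in DMSO/chloroform/methanol (1:8:4), mixed 1:1 (v/v) with 0.2 mM DPPH and incubated 30 min at 25 °C. Absorbance read at 520 nm from 0 s and every 300 s until plateau. Run in triplicate.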

[2] = Antioxidant activity assessed as Trolox equivalents of 0.01 mmol/L solution by ORAC assay; assay type: functional
[3] = Antioxidant activity assessed as Trolox equivalents of 0.001 mmol/L solution by ORAC assay; assay type: functional
[4] = Antioxidant activity assessed as Trolox equivalents of 1 mmol/L solution by FRAP assay; assay type: functional
In short: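 FRAP reagent made daily from 300 mmol l⁻¹ acetate buffer (pH 3.6), 10 mmol l⁻¹ TPTZ and 20 mmol l⁻¹ FeCl3 (10:1:1). Trolox calibration 50–1000 μmol l⁻¹. Result given as Trolox equivalents of a 1 mmol l⁻¹ solution. Run in triplicate.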

[5] = test system: tyrosinase (Agaricus bisporus); assay: Inhibition of mushroom tyrosinase using L-DOPA substrate at 10 uM
[6] = test system: tyrosinase (Agaricus bisporus); assay: Inhibition of mushroom tyrosinase using L-DOPA substrate at 100 uM
[7] = test system: tyrosinase (Agaricus bisporus); assay: Inhibition of mushroom tyrosinase using L-DOPA substrate at 1000 uM

Row | SMILES | IC50 [1] | Activity [2] | Activity [3] | Activity [4] | inhibition [5] | inhibition [6] | inhibition [7]
1 | O=C(CCc1ccc(O)cc1)c1c(O)cc(O)cc1O[C@@H]1O[C@H](CO)[C@@H](O)[C@H](O)[C@H]1O [PHLORIZIN] | 1490 µM | 120 µmol/L |  |  |  |  | 
2 | CCCCCCCC/C=C\CCCCCCCC(=O)OC[C@H]1O[C@@H](Oc2c(-c3ccc(O)c(O)c3)oc3cc(O)cc(O)c3c2=O)[C@H](O)[C@@H](O)[C@@H]1O | 38.2 µM |  | 265 µmol/L | 536 µmol/L | 38.9% | 47.5% | 62.4%
3 | O=c1c(O[C@@H]2O[C@H](CO)[C@@H](O)[C@H](O)[C@H]2O)c(-c2ccc(O)c(O)c2)oc2cc(O)cc(O)c12 [ISOQUERCETIN] | 17.9 µM |  | 473 µmol/L | 1500 µmol/L |  |  | 
4 | CC/C=C\C/C=C\C/C=C\CCCCCCCC(=O)OC[C@H]1O[C@@H](Oc2c(-c3ccc(O)c(O)c3)oc3cc(O)cc(O)c3c2=O)[C@H](O)[C@@H](O)[C@@H]1O | 97.9 µM |  | 490 µmol/L | 614 µmol/L | 55.8% | 78.8% | 85.5%
5 | CCCCC/C=C\C/C=C\CCCCCCCC(=O)OC[C@H]1O[C@@H](Oc2c(-c3ccc(O)c(O)c3)oc3cc(O)cc(O)c3c2=O)[C@H](O)[C@@H](O)[C@@H]1O | 60.4 µM |  | 491 µmol/L | 340 µmol/L | 32.1% | 73.3% | 80.6%
6 | CCCCCCCCCCCCCCCCCC(=O)OC[C@H]1O[C@@H](Oc2c(-c3ccc(O)c(O)c3)oc3cc(O)cc(O)c3c2=O)[C@H](O)[C@@H](O)[C@@H]1O | 42 µM |  | 310 µmol/L | 622 µmol/L |  |  | 
